The campaign covered roughly 2,000 compounds. About 10 (0.5%) were called active. Shown is part of a subset that was picked to be rich in actives. Values without a mark were called inactive.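 How the source made its calls: active means inhibition above 30%; inactive means the rest.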 Residues, ends and D or L forms follow the SMILES beside them.

As usually defined, the inhibition is the relative decrease from the control value, in per cent.

Chain of Protein-arginine deiminase type-4 (Homo sapiens) (Q9UM07 whole entry, looked up): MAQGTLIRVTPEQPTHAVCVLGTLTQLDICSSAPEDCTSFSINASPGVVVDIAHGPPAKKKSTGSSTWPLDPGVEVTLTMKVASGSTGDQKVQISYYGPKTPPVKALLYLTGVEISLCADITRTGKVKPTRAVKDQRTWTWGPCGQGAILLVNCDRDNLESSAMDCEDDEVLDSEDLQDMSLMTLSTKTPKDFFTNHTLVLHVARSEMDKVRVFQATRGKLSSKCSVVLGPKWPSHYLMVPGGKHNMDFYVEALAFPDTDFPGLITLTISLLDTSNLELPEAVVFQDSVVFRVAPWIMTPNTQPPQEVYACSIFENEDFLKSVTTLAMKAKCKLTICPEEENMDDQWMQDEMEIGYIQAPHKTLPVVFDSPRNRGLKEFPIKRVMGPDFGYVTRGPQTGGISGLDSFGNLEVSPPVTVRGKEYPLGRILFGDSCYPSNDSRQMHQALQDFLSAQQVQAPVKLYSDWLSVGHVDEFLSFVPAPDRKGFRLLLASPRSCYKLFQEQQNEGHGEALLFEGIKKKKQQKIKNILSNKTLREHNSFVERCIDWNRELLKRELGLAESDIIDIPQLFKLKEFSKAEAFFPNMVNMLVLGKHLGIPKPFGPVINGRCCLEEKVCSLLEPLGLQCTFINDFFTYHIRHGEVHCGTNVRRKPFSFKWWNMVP

This assay deals with Protein-arginine deiminase type-4 (Homo sapiens) (UniProt Q9UM07). Nature of the assay: blockers of protein arginine deiminase 4 – biochemical, fluorescence polarization, primary screen (AID 463073).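 Further: 0% = PAD4 with DMSO and 100% = wells lacking PAD4.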 Particulars: recombinant PAD4, RFA probe fluorescence polarization; at 5 µM; stronger effect = higher value. Summed up:
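system = recombinant PAD4 | amount = PAD4 at 2 µM in dispensed buffer, before additions | incubation = 30 min 25 °C preincubation, 5 h 37 °C labeling | measured by = FP, ex 525 nm, em 598 nm | replication = single well per compound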
In general terms: Polarisation of emitted light reports the rotation of a fluorescent probe.
`Cc1ccsc1/C=C/C1=NCCCN1C`: the inhibition was 1.68%.

For `Cn1c2c(c(=O)[nH]c1=O)C(c1ccc(O)cc1)C1=C(N2)c2ccccc2C1=O` (stereo not drawn), the inhibition was 4.81%.

`COC(=O)c1[nH]c2ccc(F)cc2c1NC(=O)C1=COCCO1`: the inhibition was 6.4%.

On to `COc1ccc(CNC(=O)c2c(O)c3cccc4c3n(c2=O)CCC4)cc1`, for which the inhibition is 4.58%. Turning to `Cc1cccc(Oc2coc3cc(OC(=O)c4cncc(Br)c4)ccc3c2=O)c1`, the inhibition was 26.8%. For `CC(C)NC(=O)c1ccc(C(C)C)cc1` the value was -2.74%. Regarding `Cc1ccc(S(=O)(=O)N[C@@H](Cc2ccccc2)C(=O)CCl)cc1`, the inhibition was 39.7% (active). With `COc1ccc2[nH]cc(C(=O)CCl)c2c1`, the inhibition is 2.86%.

`C=CCNc1nc2c(c(=O)n(C)c(=O)n2C)n1CC(=C)C`: the inhibition is 2.6%.

`COC(=O)C1=NN(C(=O)c2cccc(Br)c2)C(O)(c2ccc(Cl)cc2)C1` (stereo not drawn): the inhibition is -1.03%.

`CCOc1ncnc2c1[nH]c1ccccc12`: the inhibition is 1.88%. For `CC12CCC(C(=O)NNc3ccccc3)(C(=O)C1=O)C2(C)C` (stereo not drawn) the value was -2.07%; for `COc1ccc(CN2CCCC(C(=O)c3ccc(Cl)cc3)C2)cc1Cn1cccn1` (stereo not drawn), -0.23%; for `COc1ccc(C(=O)NC(=O)NC2(C(Cl)(Cl)Cl)OCCO2)cc1`, 3.68%. For `COc1ccc(C2NC(C(=O)O)Cc3c2[nH]c2ccccc32)cc1CN1CCN(c2ccc(F)cc2)CC1` (stereo not drawn) the value was 6.02%. With `CN1CCCN=C1COC(=O)C(O)(c1ccccc1)C1CCCCC1` (stereo not drawn) the figure was -4.01%. Take `O=C(c1ccccc1)N1CCN(C(=O)c2ccccc2)CC1`: the inhibition was -0.13%. With `COc1ccc(NC2=C(Cl)C(=O)N(c3ccccc3)C2=O)c(OC)c1` the figure was 7.44%. On to `C=CCNC(=S)N1CCc2c([nH]c3ccccc23)C1C` (stereo not drawn), for which the inhibition is -0.07%. With `c1ccc(-c2ccccn2)nc1` the figure was 0.78%. With `Cn1c(=O)[nH]c2nnc(-c3ccc(Cl)c(Cl)c3)nc2c1=O` the figure was 4.18%; with `O=C(NCCC(c1ccccc1)c1ccco1)c1cccs1` (stereo not drawn), -4.26%; with `CC(=O)C1=C(O)C(=O)OC1c1ccc(C)cc1` (stereo not drawn), 3.6%.

Turning to `CCn1c(O)c(/C=C2\C=Nc3ccccc32)sc1=O`, the inhibition was 6.23%. For `COc1cc(CNCCc2ccccc2F)ccc1OCC(=O)N1CCCCC1` the value was -1.57%; for `O=C(c1ccc(-c2ccccc2)c(F)c1)C1CCCN(C(=O)c2cncs2)C1` (stereo not drawn), 3.12%. Consider `CS(=O)(=O)c1cccc(C(=O)Oc2ccccc2)c1`, for which the inhibition was 5.29%. With `COc1ccc(OC(C)C(=O)Nc2ccccc2F)cc1` (stereo not drawn) the figure was -0.2%; with `CC1(C)C(=O)OC(C(=O)c2ccc(Cl)cc2)C(C)(C)C1=O` (stereo not drawn), -1.03%. With `CCOc1ccc(N2C(=O)CNC2=S)cc1` the figure was 0.84%; with `Cn1nc(-c2ccc(Cl)cc2)nc2c(=O)n(C)c(=O)nc1-2`, 90.7% (active).

`CCOC(=O)C1NN=C(C(=O)c2ccccc2)C1c1ccc(Cl)cc1` (stereo not drawn): the inhibition was 1.88%. Regarding `COc1ccc(N2CCN(C(=S)NCc3ccccc3)CC2)cc1`, the inhibition was -1.38%.

For `CC(NC(=O)OCc1ccccc1)C(=O)N1CC(O)CC1C(=O)O` (stereo not drawn), the inhibition was 6.64%. With `Cc1cccc(OCC(=O)Nc2ccc(C(=O)NCC(C)C)cc2)c1` the figure was 0.21%. With `O=C1NCC2=C1C(c1ccccc1)Nc1ccccc1N2` (stereo not drawn) the figure was 58.3% (active); with `COc1ccc(C2C3C(C)=NN=C3CC(C)(O)C2C(C)=O)cc1` (stereo not drawn), -7.27%. As to `CC(C)OC(=O)C1C2C=CC3(CN(CC4CCCO4)C(=O)C13)O2` (stereo not drawn), the inhibition was 3.74%. As to `COc1ccc(N2C(=O)C3CCCN3C2=O)cc1` (stereo not drawn), the inhibition is 4.89%.

For the compound `CC12CCC(C(=O)Nc3ccccc3Br)(C/C1=N\O)C2(C)C` (stereo not drawn), the inhibition was 2.8%. As for `CCCCCCCC(=O)OCC(=O)[C@@]1(O)CC[C@H]2[C@@H]3CCC4=CC(=O)CC[C@]4(C)[C@H]3[C@@H](O)C[C@@]21C`, the inhibition is 4.58%. With `CC1(C)Cc2ccccc2C(C(Cc2ccccc2)C(N)=O)=N1` (stereo not drawn) the figure was 1.19%; with `CC(C)(C)C(=O)Nc1cccc(OC(F)(F)C(F)Cl)c1` (stereo not drawn), 3.96%. For `COc1cccc(OC)c1C(=O)NCCSC1CCCCC1` the value was -2.94%; for `CC(C)Cc1cc(C(=O)N2CCC(N3CCC(C(=O)N4CCCC4)CC3)CC2)n[nH]1`, 1.19%; for `CNS(=O)(=O)c1ccc(C)cc1`, -0.67%. Turning to `CCSC(=O)CCCCCCCCCCCO`, the inhibition is 3.34%. For `COC(=O)[C@H]1[C@H]2C[C@@H]3c4[nH]c5cc(OC)ccc5c4CCN3C[C@H]2C[C@@H](OC(=O)c2ccc(N)cc2)[C@@H]1OC` the value was 6.06%. With `CSCCC(NC(=O)OC(C)(C)C)C(=O)Oc1ccc2c(=O)c(-c3ccc4c(c3)OCCO4)coc2c1` (stereo not drawn) the figure was 14.1%. As for `COc1ccc2oc(=O)c(-c3nc(C)cs3)cc2c1`, the inhibition was 3.51%. For `CC(=O)N1CC23C=CC(CC2CC12CCCCCC2)O3` (stereo not drawn) the value was 0.84%.

Regarding `CC1(C)CC(C(CC(=O)N2CCCC2)Cc2ccccc2)CCO1` (stereo not drawn), the inhibition was -1.3%.

As for `Cc1coc2cc3oc(=O)c(CCC(=O)O)c(C)c3cc12`, the inhibition is 1.74%.

Regarding `COC(=O)c1[nH]c(=O)c2ccccc2c1O`, the inhibition was 66.5% (active). For `CCNCCC(CCC(C)C)c1ccc2c(c1)OCO2` (stereo not drawn) the value was 2.15%. For `O=c1oc2c(CN3CCCCC3)c(O)ccc2c2c1CCCCC2` the value was -1.21%; for `CCOC(=O)C1=C2c3ccc4ccccc4c3CC(C)(C)N2C(=O)C1=O`, 4.17%. On to `CSc1ccc(CN2CCN(CCC(C)C)C(CCO)C2)cc1` (stereo not drawn), for which the inhibition was -2.67%. For `Cc1ccc2c(c1)C1OCCC1C1N2C(=O)C2C(C(=O)O)C3C=CC21O3` (stereo not drawn) the value was 6.06%; for `O=C(CCc1ccccc1)Nc1ccccc1C(F)(F)F`, -2.28%; for `Nc1nnc(CSCc2ccc(Cl)cc2Cl)s1`, 3.81%. Regarding `Cc1nc(C2CC(=O)OC23CCCCC3)cs1` (stereo not drawn), the inhibition was -0.47%.

Regarding `CCN1CCn2c3c(c4cc(Cl)ccc42)CCCC31` (stereo not drawn), the inhibition is 0.84%. For `CC(=O)OCC1OC(n2ccc(=O)[nH]c2=O)C(O)C1O` (stereo not drawn) the value was 1.17%. For `CCc1ccc2oc(=O)cc(CN3CCC(C)CC3)c2c1` the value was -1.47%; for `CCOc1cccc(N2C(=O)CC(N(CCc3ccc(OC)c(OC)c3)C(=O)CC)C2=O)c1` (stereo not drawn), 4.11%. With `CCNC(=O)c1sc2cc(C)ccc2c1Cl` the figure was 0.99%; with `COC(=O)[C@@H](N)CS`, 2.39%. In the case of `O=P(c1ccccc1)(c1ccccc1)c1nc(-c2ccc(Cl)cc2)oc1N1CCOCC1`, the inhibition is 4.58%. With `O=C(NC(=S)Nc1nc(-c2ccccc2)cs1)c1ccco1` the figure was 4.01%. `COc1ccc(N2C(=O)[C@@H]3[C@H](C2=O)[C@H]2c4ccccc4C=CN2[C@@H]3C(C)=O)cc1`: the inhibition was 37.2% (active).

With `Cc1c(O)c(=O)ccn1C`, the inhibition is 4.09%.

Turning to `COc1ccc(CCNC(=O)CC(c2ccccc2)c2cccc(C)c2O)cc1OC` (stereo not drawn), the inhibition is 1.59%. With `COc1ccc(-c2csc(-c3cccnc3)n2)cc1C` the figure was -0.79%; with `C[N+](C)(C)CCCC(=O)c1ccc2c(c1)OCO2`, 3.91%; with `CC1(C)C(=O)OC(/C=C\c2ccccc2)C(C)(C)C1=O` (stereo not drawn), -4.36%. For `CCOC(=O)c1ccc2[nH]c(C)c(CCC(C)=O)c(=O)c2c1` the value was -4.46%; for `Cc1ccc(SCC(=O)Nc2nccs2)cc1`, -3.72%; for `CCOc1ccc(N2C(=O)CC(NCCNc3ccc([N+](=O)[O-])cn3)C2=O)cc1` (stereo not drawn), 9.78%. For `Cc1[nH]c2ccccc2c1C(=O)CN1CCCC1` the value was -1.81%; for `O=C1C2CC=C(Cl)CC2C(=O)N1CCc1c[nH]c2ccccc12` (stereo not drawn), -0.53%; for `COc1ccc(-c2[nH]ncc2CN(C)C(C)c2ccon2)c(OC)c1` (stereo not drawn), 4.74%. For the compound `CC(=O)NC(CC(C)C)C(=O)NC(Cc1ccccc1)C(N)=O` (stereo not drawn) (Ac-Leu-Phe-NH2; configuration not given here), the inhibition was 1.27%.

As for `COc1ccc(C(=O)Nc2nc3ccccc3c(=O)[nH]2)cc1`, the inhibition is 0.21%. With `CC(=O)NC1C(OCCOc2ccc(Cl)cc2Cl)OC(COC(C)=O)C(OC(C)=O)C1OC(C)=O` (stereo not drawn) the figure was 2.94%; with `CS(=O)(=O)Nc1cccc(C(=O)CC2(O)C(=O)Nc3ccc(Br)cc32)c1` (stereo not drawn), 0.36%; with `COCCOC(=O)C1=C(N)OC2=C(C(=O)CCC2)C1c1cccnc1` (stereo not drawn), 1.53%.

For `COc1ccc(C(=O)/C=C/c2cc(C(=O)O)cc3c2OCOC3)c(O)c1`, the inhibition is 3%. For `CC(C)C[C@H](NC(=O)[C@@H]1Cc2ccccc2CN1C(=O)OC(C)(C)C)C(=O)NCC1CCC(C(=O)O)CC1` (stereo partly drawn) the value was 0.39%.

As for `NC(=O)[C@@H]1[C@@H]2C(=O)N(c3ccc(F)cc3)C(=O)[C@@H]2[C@H]2C=Cc3ccccc3N21`, the inhibition was -1.24%. For the compound `CCOC(=O)n1c(=O)oc2ccccc21`, the inhibition is -6.44%. With `CC(=O)c1c(N)nc2n(c1=O)CCCCC2` the figure was 2.24%; with `COC1=C(N)C(=O)c2nc(-c3nc(C(=O)O)c(C)c(-c4ccc(OC)c(OC)c4O)c3N)ccc2C1=O`, 92.5% (active).

On to `COc1ccc(CC(=O)NCC2(c3ccc(OC)c(OC)c3)CCOCC2)cc1`, for which the inhibition was 2.08%. Regarding `COc1ccc(OC)c(S(=O)(=O)N2CCCc3ccccc32)c1`, the inhibition was 1.48%. For `CSCCC(NC(=O)/C(=C/c1ccc2c(c1)OCO2)NC(=O)c1cccc([N+](=O)[O-])c1)C(=O)O` (stereo not drawn) the value was -0.41%; for `COc1ccc(C2(CCN=Cc3ccc(N(C)C)cc3)CCOC(C)(C)C2)cc1` (stereo not drawn), 4.88%; for `CC(=O)Oc1ccc(C2OC(=O)c3ccccc3N2C(C)=O)cc1` (stereo not drawn), 4.61%.
